An excerpt weighted towards active compounds, which were near 2.3% of everything screened.
Mcl1-Noxa inh: disrupts binding of human Mcl-1 to Noxa peptide. Q07820. TR-FRET Mcl-1/Noxa peptide binding, 2 h. inhibition, % at 21.7 µM. 220,000 compounds, 1.5% hits;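 active = compounds that cut the protein-peptide binding signal by more than 50% relative to plate controls in a single-dose test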;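 also: His-tagged Mcl-1 with rhodamine Noxa BH3 peptide and terbium anti-His antibody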
MCL1 BIM primary: inhibitors of human MCL1 binding to BIM-BH3 peptide. Q07820. GST-MCL1 / FITC-Bim-BH3 fluorescence polarization. inhibition, % at 10.9 µM. 320,000 compounds, 0.68% hits. AID 2057;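 active = inhibition above the mean inhibition of all tested compounds plus 3 SD, set per campaign, cut at about 40% in these data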;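 also: higher means more loss of mP so more displacement of Bim peptide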
T cell modulator: modulates CD8 T cell binding to vesicles. 2C CD8+ T cell-vesicle binding, flow cytometry; hits give low values. response (vesicle binding), % at 7 µM. 330,000 compounds, 0.068% hits. AID 2052;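 active = response, share of CD8 T cells binding vesicles, and their 90th percentile fluorescence all below set limits, cut at about 80% in these data, passing the limit was not always enough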;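 also: values below 100% mean blocked vesicle binding to the CD8+ T cells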
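Assay system – 2C mouse CD8+ T cells · Also added – QL9-loaded Drosophila micro-vesicles · Timing – Cell–vesicle co-incubation 1.5 h at 37 °C, staining 20 min on ice · Signal – flow cytometry of vesicle-bound cells · Measure – percent CD8+ FL2 mean versus row control · Controls – Peptide-free naked vesicles (low) and QL9 vesicles with 0.7% DMSO vehicle (high)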
Mcl1 Bid PPI: disrupts binding of human Mcl-1 to Bid peptide; TR-FRET Mcl-1/Bid-Dy647 peptide binding, 1536-well; inhibition, % at 21.7 µM; 220,000 compounds, 0.97% hits; AID 1021;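 active = compounds that cut the binding signal by more than half at the single screening dose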;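 also: His-tagged Mcl-1 with europium anti-His antibody binding Bid BH3 peptide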
DSG3 Ab inh: blocks pemphigus antibody binding to human desmoglein-3; AID 588358; 310,000 compounds, 0.48% hits; binding (percent of control), % at 10 µM; P32926; DSG3-coupled beads, scFv-anti-DSG3-GFP binding, flow cytometry; hits give low values;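 active = binding more than 3 SD below its plate's average and above zero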;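 also: hits lower antibody fragment binding to DSG3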
Target sequence (P32926 whole entry, looked up, the tested form may be a part): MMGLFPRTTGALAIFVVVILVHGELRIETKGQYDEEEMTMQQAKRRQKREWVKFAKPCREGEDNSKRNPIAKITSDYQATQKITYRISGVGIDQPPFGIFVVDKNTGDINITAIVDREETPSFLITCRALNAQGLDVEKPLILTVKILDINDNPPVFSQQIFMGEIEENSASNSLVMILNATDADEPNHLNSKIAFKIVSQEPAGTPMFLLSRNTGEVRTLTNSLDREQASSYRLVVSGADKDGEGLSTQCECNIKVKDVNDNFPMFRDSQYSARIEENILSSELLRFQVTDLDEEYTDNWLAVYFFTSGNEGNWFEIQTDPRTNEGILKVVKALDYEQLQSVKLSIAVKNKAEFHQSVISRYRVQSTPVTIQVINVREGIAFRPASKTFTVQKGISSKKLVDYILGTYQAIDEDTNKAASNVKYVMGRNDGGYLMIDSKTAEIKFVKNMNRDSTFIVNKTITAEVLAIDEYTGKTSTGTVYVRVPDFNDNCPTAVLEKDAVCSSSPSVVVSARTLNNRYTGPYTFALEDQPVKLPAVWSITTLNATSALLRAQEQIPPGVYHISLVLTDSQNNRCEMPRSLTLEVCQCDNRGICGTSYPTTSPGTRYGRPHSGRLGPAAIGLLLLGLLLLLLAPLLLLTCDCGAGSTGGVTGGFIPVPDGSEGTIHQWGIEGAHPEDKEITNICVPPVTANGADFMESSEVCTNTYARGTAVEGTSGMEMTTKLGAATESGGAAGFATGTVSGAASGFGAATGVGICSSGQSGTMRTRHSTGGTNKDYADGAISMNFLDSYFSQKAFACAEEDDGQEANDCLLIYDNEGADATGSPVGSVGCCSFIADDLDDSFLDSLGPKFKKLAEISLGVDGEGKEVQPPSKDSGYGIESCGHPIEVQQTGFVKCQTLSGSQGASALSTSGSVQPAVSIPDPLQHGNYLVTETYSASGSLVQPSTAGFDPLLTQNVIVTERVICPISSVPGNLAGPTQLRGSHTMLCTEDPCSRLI
Mcl-1 Bim block: inhibitors of Bim-Mcl-1 interaction, human | 190,000 compounds, 0.1% hits | inhibition, % at 10 µM | Bead-based flow cytometry, Bim peptide-Mcl-1 binding | Q07820; in the data active = inhibition above about 40%
Bcl-xL conf: counter-screen for MCL1 inhibitors: confirmation of human Bcl-xL inhibitors. shares compounds with MCL1 BIM primary. GST-Bcl-xL / FITC-Bim BH3 peptide FP binding. inhibition, % at 10.9 µM. 1,700 compounds, 54% hits. AID 2166;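 active = inhibition above a cutoff equal to the mean inhibition of all tested compounds plus 3 SD, cut at about 30% in these data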
MCL1 BIM confirm: confirmation of human MCL1 and BIM-BH3 interaction inhibitors; shares compounds with MCL1 BIM primary; GST-MCL1 / FITC-Bim-BH3 fluorescence polarization; inhibition, % at 10.9 µM; 1,700 compounds, 61% hits; AID 2168;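 active = inhibition above the average of all tested compounds plus 3 SD, cut at about 40% in these data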
A number is an active result; 0 = inactive; - = no result shown; + = active, no number.

SMILES	Mcl1-Noxa inh	MCL1 BIM primary	T cell modulator	Mcl1 Bid PPI	DSG3 Ab inh	Mcl-1 Bim block	Bcl-xL conf	MCL1 BIM confirm
C=CCN=c1scc(-c2ccco2)n1/N=C/c1ccc(O)c(O)c1O	84.4	49.8	0	0	0	-	0	77.7
CCc1nc2oc3cc(OC)ccc3c(=O)c2c(=O)n1Cc1ccccc1	0	0	0	0	0	0	-	-
COc1ccc(-c2cc3ncnc(Cl)c3s2)cc1	-	0	0	-	0	-	-	-
Cn1c(=O)c(N)c2c3c(c(Br)ccc31)C(=O)c1ccccc1-2	0	+	0	0	0	-	+	+
COc1ccc(NC(=O)CCCc2nc3ccccc3c(=O)[nH]2)cc1Cl	-	-	0	-	0	-	-	-
CCCn1c(C(CO)Nc2nc(C)cs2)nc2ccccc21 (stereo not given)	-	0	0	-	0	-	-	-
CN(c1ccccc1)S(=O)(=O)c1cccc(NC(=O)C2CCCO2)c1 (stereo not given)	-	-	0	-	0	-	-	-
CC(C)N1CCN(Cc2cccs2)CC1CCO (stereo not given)	0	-	-	0	0	0	-	-
Clc1cccc(C2Nc3cccc4cccc(c34)N2)c1	-	46	0	-	0	-	0	41
O=C(O)CCCNc1cc(N2CCN(C(=O)c3ccco3)CC2)c2noc3c2c1C(=O)c1ccccc1-3	-	157	0	-	0	-	193	164
CC(=O)N1CCc2c(sc(NC(=O)c3ccc(S(=O)(=O)N(C)C)cc3)c2C#N)C1	-	40.6	0	-	0	-	37.7	0
CCC(=O)N1CCc2cc(S(=O)(=O)N(C)c3ccc(OC)cc3OC)ccc21	-	0	0	-	0	-	-	-
Cc1ccc2c(c1)c1nc3ccccc3nc1n2C	-	76	0	-	0	-	84	136
NNC(=O)c1cc(O)c(O)c(O)c1	73	54	0	0	0	0	34	46
O=c1cc(-c2ccccc2)oc2cc(O)ccc12	-	-	-	-	0	-	-	-
O=[N+]([O-])c1cc(F)c2cccnc2c1O	0	0	0	0	0	-	-	-
CN1Cc2sc(N)c(C#N)c2CC1(C)C	0	59.4	0	0	0	0	0	0
O=C(CSc1nc(-c2ccccc2)cc(=O)[nH]1)N1CCOCC1	0	48.3	0	0	0	0	0	0
CC(Sc1nnc(C2CC2)n1N)C(=O)NC1CCCCC1C (stereo not given)	-	0	0	-	-	-	-	-
CN(Cc1ccccc1)C1CCN(Cc2ccccc2[N+](=O)[O-])CC1	-	0	0	-	0	-	-	-
O=C(CCc1ccccc1)Nc1nc2c(F)cc(F)cc2s1	0	0	0	0	0	-	-	-
Cc1ccc(N2C(=O)c3cccc4c(N5CCN(C)CC5)ccc(c34)C2=O)c2cccnc12	0	+	0	0	-	0	+	+
CCOCCCn1c(=NC(=O)c2cccs2)c(C#N)cc2c(=O)n3ccccc3nc21	0	97	0	0	0	-	62	75
Cc1c2ccccc2nc2c(F)c(NCCO)c(F)c(F)c12	0	+	0	0	0	0	+	+
COc1cc(O)c(C(C)=O)c(CC(=O)O)c1	0	41	0	0	0	-	0	0
SMILES	Mcl1-Noxa inh	MCL1 BIM primary	T cell modulator	Mcl1 Bid PPI	DSG3 Ab inh	Mcl-1 Bim block	Bcl-xL conf	MCL1 BIM confirm
CCOc1ccc(/C=C2\CCCc3c2nc2ccccc2c3C(=O)O)cc1OC	-	+	0	-	-	-	183.4	+
COc1ccc(NC(=O)c2cc(C)nc3ccccc23)cc1S(=O)(=O)N1CCOCC1	-	-	0	-	0	-	-	-
COc1cccc(NS(=O)(=O)c2ccc3c(c2)C2C=CCC2C(c2ccc(C(=O)O)cc2)N3)c1 (stereo not given)	97.0	58.4	0	0	0	0	0	46.0
O=C1c2ccccc2-c2onc3c(N4CCN(CCO)CC4)cc(N4CCN(C(=O)c5ccco5)CC4)c1c23	-	83	0	-	0	-	53	58
C=C(C)Cn1cnc2c(oc3nc4c(cc32)CCCC4)c1=O	0	0	0	0	0	-	-	-
CCCc1cc(=O)[nH]c(SCC(=O)Nc2cc(S(=O)(=O)N3CCCCC3)ccc2Cl)n1	-	-	-	-	0	-	-	-
